In publication PMC7035113 (Nature, 2020):
Square brackets hold non-standard residues; d marks the D form. Ends that are not written are not given here. Peptide text beside a SMILES is read from it. pT = C[C@@H](OP(=O)(O)O)[C@H](N)C(=O)O

molecular target: T1, SA2-SCC1 (Homo sapiens, UniProt O60216+Q8N3U4); assay: Isothermal titration calorimetry; details: ITC, 25°C, one site binding model
T1 sequence (Q8N3U4 80-1060): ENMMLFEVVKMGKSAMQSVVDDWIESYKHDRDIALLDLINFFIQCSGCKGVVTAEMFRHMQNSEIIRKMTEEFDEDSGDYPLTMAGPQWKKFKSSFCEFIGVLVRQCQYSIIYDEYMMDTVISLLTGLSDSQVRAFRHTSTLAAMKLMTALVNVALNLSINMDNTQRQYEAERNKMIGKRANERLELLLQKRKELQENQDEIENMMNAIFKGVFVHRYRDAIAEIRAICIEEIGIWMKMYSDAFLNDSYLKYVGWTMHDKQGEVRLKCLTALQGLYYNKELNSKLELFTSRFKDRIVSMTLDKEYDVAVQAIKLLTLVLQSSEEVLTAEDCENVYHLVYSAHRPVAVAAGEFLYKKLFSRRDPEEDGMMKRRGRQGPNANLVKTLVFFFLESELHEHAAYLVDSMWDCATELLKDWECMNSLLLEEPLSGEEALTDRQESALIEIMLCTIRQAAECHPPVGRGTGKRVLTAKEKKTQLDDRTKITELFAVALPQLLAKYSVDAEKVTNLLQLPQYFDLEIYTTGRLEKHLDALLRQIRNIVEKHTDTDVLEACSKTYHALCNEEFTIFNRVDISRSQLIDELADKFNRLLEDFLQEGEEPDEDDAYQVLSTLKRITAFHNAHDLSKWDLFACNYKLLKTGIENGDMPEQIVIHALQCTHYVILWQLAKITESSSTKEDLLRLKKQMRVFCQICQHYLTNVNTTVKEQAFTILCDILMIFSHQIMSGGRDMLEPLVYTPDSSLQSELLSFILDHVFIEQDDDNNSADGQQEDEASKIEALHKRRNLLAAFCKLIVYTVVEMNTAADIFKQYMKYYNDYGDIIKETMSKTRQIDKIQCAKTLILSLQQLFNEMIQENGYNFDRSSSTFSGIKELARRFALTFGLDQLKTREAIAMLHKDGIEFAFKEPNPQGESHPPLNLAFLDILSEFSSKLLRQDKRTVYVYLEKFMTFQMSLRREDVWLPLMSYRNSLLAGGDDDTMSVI
T1 sequence (O60216 281-420): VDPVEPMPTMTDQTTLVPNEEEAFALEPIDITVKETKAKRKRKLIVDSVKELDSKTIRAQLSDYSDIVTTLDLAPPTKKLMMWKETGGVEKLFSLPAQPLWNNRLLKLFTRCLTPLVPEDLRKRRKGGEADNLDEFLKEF
Outline: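 Recombinant SA2-SCC1 from E. coli BL21(DE3), purified by Co2+ IMAC, MonoQ and Superdex 200. Protein and peptides were dialysed overnight at 4°C against 20 mM Tris pH 7.7, 150 mM NaCl, 0.5 mM TCEP. 50 μM SA2-SCC1 was placed in the cell and titrated with 500 μM peptide in 16 injections. Data were fitted to a one-site model; titrations were repeated three times.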

N (binding stoichiometry)	TΔS [kcal/mol]	ΔG [kcal/mol]	ΔH [kcal/mol]	Compound
0.62	-0.54	-6.11	-6.66	DVKLEFFGFEDHETGGDEGGSGSSNYKIKYFGFDDLSESED [Wapl 423-463]
0.89	-12.30	-7.69	-20.00	CC(C)C[C@H](NC(=O)[C@H](CC(N)=O)NC(=O)[C@H](Cc1ccccc1)NC(=O)[C@H](CC(N)=O)NC(=O)[C@H](Cc1ccc(O)cc1)NC(=O)[C@H](C)NC(=O)[C@H](CC(=O)O)NC(=O)[C@H](CC(N)=O)NC(=O)[C@@H](N)CO)C(=O)N[C@@H](CCC(=O)O)C(=O)N[C@@H](CCC(=O)O)C(=O)NCC(=O)N[C@H](C(=O)N[C@@H](Cc1c[nH]cn1)C(=O)N[C@@H](CC(C)C)C(=O)N[C@H](C(=O)N1CCC[C@H]1C(=O)N[C@@H](Cc1ccccc1)C(=O)N[C@@H](CCCNC(=N)N)C(=O)O)[C@@H](C)OP(=O)(O)O)C(C)C [Shugoshin 331-349 (pT346), reference compound] (H-SNDAYNFNLEEGVHL[pT]PFR-OH; N-terminus and C-terminus assumed)
0.83	-4.02	-6.64	-10.67	SNDAYNFNLEE [Shugoshin 331-341]
1.00	-1.20	-5.60	-6.81	NYKIKYFGFDDLSESE [Wapl 447-462]
